Assay results published in ChEMBL document CHEMBL1138515, “Synthesis and biological characterization of B-ring amino analogues of potent benzothiadiazine hepatitis C virus polymerase inhibitors” (J Med Chem, 2009).

What was measured:
[1] = Oral bioavailability in Sprague-Dawley rat at 5 mg/kg; assay type: ADME, organism-based; conditions: in vivo
Procedure, shortened: (§1)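 Overnight-fasted Sprague-Dawley rats (n = 3) received a single 5 mg/kg iv or oral dose in DMSO/PEG400 (1:9, v/v). Mean concentrations were fitted multiexponentially. AUC₀₋ₜ was calculated by linear trapezoidal rule and extrapolated to infinity using Cₜ divided by the terminal rate constant.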

[2] = Clearance in Sprague-Dawley rat at 5 mg/kg, iv; assay type: ADME, organism-based; set-up: dose 5 mg/kg, route intravenous; conditions: in vivo; procedure, shortened: as §1
[3] = Half life in Sprague-Dawley rat at 5 mg/kg, iv; assay type: ADME, organism-based; set-up: dose 5 mg/kg, route intravenous; conditions: in vivo; procedure, shortened: as §1
Hepatitis C virus [4] = test: Antiviral activity against HCV1a H77 assessed as inhibition of viral replication by cell-based replicon assay; assay type: functional, organism-based, Hepacivirus hominis; conditions: genotype 1a H77
Procedure, shortened: (§2)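 Stable luciferase-reporter subgenomic replicon Huh-7 lines (1a H77; 1b Con1) were seeded at 5000 cells/well in DMEM with 5% FBS. The next day an eight-point half-log dilution series was added from DMSO stocks. After 3 days the cells were lysed, luciferin was added and luminescence was read. EC₅₀ came from percent inhibition of replication at each concentration.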

[5] = Inhibition of HCV1a H77 NS5B assessed as [3H]UTP incorporation into RNA by scintillation counting; set-up: species or system Hepatitis C virus (isolate H77)
Procedure, shortened: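 Two-fold serial inhibitor dilutions were preincubated for 15 min at room temperature with NS5B (genotype 1a H77 or genotype 1b BK, 20-50 nM) in 20 mM Tris-Cl pH 7.4, 2 mM MnCl₂, 1 mM DTT, 1 mM EDTA and 60-125 µM GTP. Reactions were started with 20 µM CTP, 20 µM ATP, 1 µM ³H-UTP, 5 nM template RNA and RNase inhibitor, then run 2-4 h at room temperature.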

[6] = AUC (0 to infinity) in Sprague-Dawley rat at 5 mg/kg, po; assay type: ADME, organism-based; set-up: time infinity, dose 5 mg/kg, route oral; conditions: plasma; procedure, shortened: as §1
[7] = Cmax in Sprague-Dawley rat at 5 mg/kg, po; assay type: ADME, organism-based; set-up: dose 5 mg/kg, route oral; conditions: in vivo; procedure, shortened: as §1
[8] = Drug level in Sprague-Dawley rat liver at 5 mg/kg, po after 12 hrs; assay type: ADME, organism-based; set-up: dose 5 mg/kg, route oral; conditions: read-out: Drug uptake
Procedure, shortened: (§3)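 Sprague-Dawley rats were given 5 mg/kg orally in DMSO/PEG400 (1:9, v/v). Separate animals were sampled for liver and plasma at 1, 6 and 12 h. Drug in liver (µg/g) and in plasma was measured by LC-MS, and liver/plasma ratios were taken at each time.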

[9] = Ratio of drug level in liver to plasma of Sprague-Dawley rat at 5 mg/kg, po after 1 hr; assay type: ADME, organism-based; set-up: dose 5 mg/kg, route oral; conditions: liver and plasma; procedure, shortened: as §3
Hepatitis C virus [10] = test: Antiviral activity against HCV1b Con1 infected in human Huh7 cells assessed as inhibition viral subgenomic replication […]; assay type: functional, organism-based, Hepacivirus hominis; conditions: isolate Con1, Huh-7
[11] = Drug level in Sprague-Dawley rat liver at 5 mg/kg, po after 1 hr; assay type: ADME, organism-based; set-up: dose 5 mg/kg, route oral; conditions: read-out: Drug uptake; procedure, shortened: as §3
[12] = Drug level in Sprague-Dawley rat liver at 5 mg/kg, po after 6 hrs; assay type: ADME, organism-based; set-up: dose 5 mg/kg, route oral; conditions: read-out: Drug uptake; procedure, shortened: as §3
[13] = Ratio of drug level in liver to plasma of Sprague-Dawley rat at 5 mg/kg, po after 6 hrs; assay type: ADME, organism-based; set-up: dose 5 mg/kg, route oral; conditions: liver and plasma; procedure, shortened: as §3
Hepatitis C virus [14] = test: Antiviral activity against HCV1a H77 infected in human Huh7 cells assessed as inhibition viral subgenomic replication; assay type: functional, organism-based, Hepacivirus hominis; conditions: genotype 1a H77, Huh-7; procedure, shortened: as §2
Genome polyprotein = Genome polyprotein (Hepatitis C virus genotype 1b (isolate Con1) (HCV), UniProt Q9WMX2); test: Inhibition of HCV1b Con1 NS5B assessed as [3H]UTP incorporation into RNA by scintillation counting
[15] = Ratio of drug level in liver to plasma of Sprague-Dawley rat at 5 mg/kg, po after 12 hrs; assay type: ADME, organism-based; set-up: dose 5 mg/kg, route oral; conditions: liver and plasma; procedure, shortened: as §3
Hepatitis C virus [16] = test: Antiviral activity against HCV1b Con1 infected in human Huh7 cells assessed as inhibition viral subgenomic replication; assay type: functional, organism-based, Hepacivirus hominis; conditions: isolate Con1, Huh-7; procedure, shortened: as §2

Genome polyprotein, sequence (Q9WMX2 2420-3010 limits assumed): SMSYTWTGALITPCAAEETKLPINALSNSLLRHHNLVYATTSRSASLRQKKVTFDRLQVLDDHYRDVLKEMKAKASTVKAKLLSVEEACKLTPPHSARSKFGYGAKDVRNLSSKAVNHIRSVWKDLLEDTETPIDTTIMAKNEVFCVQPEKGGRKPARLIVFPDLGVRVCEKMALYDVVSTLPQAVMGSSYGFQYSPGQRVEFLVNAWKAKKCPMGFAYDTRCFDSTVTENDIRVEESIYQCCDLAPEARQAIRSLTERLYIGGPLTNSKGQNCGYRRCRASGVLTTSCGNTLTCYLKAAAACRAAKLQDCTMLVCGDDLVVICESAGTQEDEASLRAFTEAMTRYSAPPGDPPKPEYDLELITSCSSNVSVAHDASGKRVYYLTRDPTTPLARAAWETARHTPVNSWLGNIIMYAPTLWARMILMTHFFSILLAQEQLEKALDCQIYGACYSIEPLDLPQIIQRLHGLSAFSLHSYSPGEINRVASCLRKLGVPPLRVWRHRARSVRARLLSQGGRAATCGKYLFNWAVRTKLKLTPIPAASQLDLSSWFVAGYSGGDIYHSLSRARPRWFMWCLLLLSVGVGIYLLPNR

SMILES | EC50 (Hepatitis C virus [4]) | IC50 [5] | also measured
Cc1cccc(CNC2(CCC(C)(C)C)C(=O)C(C3=NS(=O)(=O)c4cc(NS(C)(=O)=O)ccc4N3)=C(O)c3ccccc32)n1 (stereo not given) | 13 nM | 15 nM | bioavailability [1]: 33.8%; clearance [2]: 28.3 mL/min/kg; half-life [3]: 60 min; AUC(0-inf) [6]: 1340 ng·h/mL; Cmax [7]: 150 ng/mL
CC(C)(C)CCC1(NC(=O)c2ccccc2)C(=O)C(C2=NS(=O)(=O)c3cc(NS(C)(=O)=O)ccc3N2)=C(O)c2ccccc21 (stereo not given) |  | 151 nM | 
Cn1ccnc1CNC1(CCC(C)(C)C)C(=O)C(C2=NS(=O)(=O)c3cc(NS(C)(=O)=O)ccc3N2)=C(O)c2ccccc21 (stereo not given) | 29 nM | 9 nM | 
CC(C)(C)CCC1(NCc2ccccc2)C(=O)C(C2=NS(=O)(=O)c3cc(NS(C)(=O)=O)ccc3N2)=C(O)c2ccccc21 (stereo not given) | 10 nM | 17 nM | 
COc1ccc(OC)c(CNC2(CCC(C)(C)C)C(=O)C(C3=NS(=O)(=O)c4cc(NS(C)(=O)=O)ccc4N3)=C(O)c3ccccc32)c1 (stereo not given) | 15 nM | 10 nM | 
COC(=O)NC1(CCC(C)C)C(=O)C(C2=NS(=O)(=O)c3cc(NS(C)(=O)=O)ccc3N2)=C(O)c2ccccc21 (stereo not given) | 210 nM | 25 nM | 
CC(C)CCC1(NCc2ccccc2)C(=O)C(C2=NS(=O)(=O)c3cc(NS(C)(=O)=O)ccc3N2)=C(O)c2ccccc21 (stereo not given) | 34 nM | 19 nM | 
CC(C)CCC1(NS(C)(=O)=O)C(=O)C(C2=NS(=O)(=O)c3cc(NS(C)(=O)=O)ccc3N2)=C(O)c2ccccc21 (stereo not given) | 69 nM | 24 nM | 
CON[C@]1(CCC(C)C)C(=O)C(C2=NS(=O)(=O)c3cc(NS(C)(=O)=O)ccc3N2)=C(O)c2ccccc21 | 12 nM | 6 nM | bioavailability [1]: 34.1%; clearance [2]: 45 mL/min/kg; half-life [3]: 36 min; AUC(0-inf) [6]: 350 ng·h/mL
CC(C)CC[C@@]1(NCc2ccccc2)C(=O)C(C2=NS(=O)(=O)c3cc(NS(C)(=O)=O)ccc3N2)=C(O)c2ccccc21 | 16 nM | 10 nM | concentration at 12 h [8]: 880 ng/g; bioavailability [1]: 13.3%; Kp at 1 h [9]: 12; EC50 (Hepatitis C virus [10]): 273 nM; clearance [2]: 19.3 mL/min/kg; half-life [3]: 102 min; concentration at 1 h [11]: 3590 ng/g; concentration at 6 h [12]: 2350 ng/g; Kp at 6 h [13]: 6; EC50 (Hepatitis C virus [14]): 68 nM; IC50 (Genome polyprotein): 16 nM; Kp at 12 h [15]: 3; EC50 (Hepatitis C virus [16]): 15 nM; AUC(0-inf) [6]: 600 ng·h/mL; Cmax [7]: 80 ng/mL
CON(C(C)=O)C1(CCC(C)C)C(=O)C(C2=NS(=O)(=O)c3cc(NS(C)(=O)=O)ccc3N2)=C(O)c2ccccc21 (stereo not given) |  | 83 nM | 
CC(C)CCC1(NC(=O)c2ccccc2)C(=O)C(C2=NS(=O)(=O)c3cc(NS(C)(=O)=O)ccc3N2)=C(O)c2ccccc21 (stereo not given) |  | 108 nM | 
CC(C)CCC1(NC(N)=O)C(=O)C(C2=NS(=O)(=O)c3cc(NS(C)(=O)=O)ccc3N2)=C(O)c2ccccc21 (stereo not given) | 576 nM | 27 nM | 
CC(C)(C)CCC1(NCc2ccc(OCc3ccccc3)cc2)C(=O)C(C2=NS(=O)(=O)c3cc(NS(C)(=O)=O)ccc3N2)=C(O)c2ccccc21 (stereo not given) | 118 nM | 27 nM | 
CC(C)(C)CCC1(NCc2ccco2)C(=O)C(C2=NS(=O)(=O)c3cc(NS(C)(=O)=O)ccc3N2)=C(O)c2ccccc21 (stereo not given) | 10 nM | 12 nM | 
CC(C)CC[C@@]1(N)C(=O)C(C2=NS(=O)(=O)c3cc(NS(C)(=O)=O)ccc3N2)=C(O)c2ccccc21 | 37 nM | 4 nM | bioavailability [1]: 0%; clearance [2]: 35.3 mL/min/kg; half-life [3]: 18 min
CC(C)CCC1(N)C(=O)C(C2=NS(=O)(=O)c3cc(NS(C)(=O)=O)ccc3N2)=C(O)c2ccccc21 (stereo not given) | 29 nM | 12 nM | 
CC(C)(C)CCC1(NCc2ccc(O)cc2)C(=O)C(C2=NS(=O)(=O)c3cc(NS(C)(=O)=O)ccc3N2)=C(O)c2ccccc21 (stereo not given) | 13 nM | 20 nM | 
